Calls of active or inactive are those of the source. The calls are words filed in the database; no cut-off is given here.
Tests used:
PBMC [1] = experiment: Immunostimulatory activity against human PBMC assessed as RANTES production at 22 uM after 72 hrs; assay type: functional, cell-based
Outline: (§1)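 Unstimulated PBMCs and PHA-blasts from three donors, in three independent experiments, cultured with test compound at 20 μg/ml (21 or 22 μM). Supernatants collected after 72 h. The cytokine profile was read on a Bio-Plex 27-plex human cytokine bead immunoassay, using beads coupled to cytokine-specific monoclonal antibodies and run per the kit instructions.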

PBMC [2] = experiment: Immunostimulatory activity against human PBMC assessed as suppression of IL-4 production at 21 uM after 72 hrs; assay type: functional; outline: as §1
PBMC [3] = experiment: Immunostimulatory activity against human PBMC assessed as IP-10 production at 21 uM after 72 hrs; assay type: functional, cell-based; outline: as §1
PBMC [4] = experiment: Immunostimulatory activity against human PBMC assessed as IP-10 production at 22 uM after 72 hrs; assay type: functional, cell-based; outline: as §1
[5] = test system: Human immunodeficiency virus 2; experiment: Ratio of EC90 to EC50 for X4 tropic HIV-2 BV-5061 W infected in human PBMC
[6] = Binding affinity to HIV-1 3B gp120 assessed as dissociation rate constant after 6 mins by SPR analysis in presence of 10 mM CaCl2; set-up: species or system Human immunodeficiency virus 1
[7] = test system: Human immunodeficiency virus 1; experiment: Antiviral activity against R5 tropic HIV-1 clade A isolate UG273 infected in human PBMC assessed as inhibition of viral replication […] by ELISA; assay type: functional, organism-based; conditions: Human immunodeficiency virus 1, clade A isolate UG273
Outline: (§2)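 PBMCs from healthy donors were stimulated with PHA (2 μg/ml) for 3 days, then seeded at 0.5 × 10^6 cells/well in RPMI 1640 with 10% FCS, IL-2 (25 U/ml) and compound. Virus was added at a final 250 pg p24/ml. Supernatant was taken at day 12 for p24 antigen ELISA.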

PBMC [8] = experiment: Immunostimulatory activity against human PBMC assessed as IL-8 production at 21 uM after 72 hrs; assay type: functional, cell-based; outline: as §1
[9] = test system: Human immunodeficiency virus 1; experiment: Binding affinity to HIV-1 HXB2 gp41 after 6 mins by SPR analysis
PBMC [10] = experiment: Immunostimulatory activity against human PBMC assessed as IL-9 production at 22 uM after 72 hrs; assay type: functional, cell-based; outline: as §1
[11] = test system: Human immunodeficiency virus 1; experiment: Antiviral activity against HIV-1 3B infected in human HUT78 cells assessed as prevention of syncytium formation between persistently HIV-1 3B-infected HUT-78 cells and uninfected SupT1 cells compound preexposed to high temperature after 3 to 4 days by ELISA; assay type: functional, organism-based; conditions: SUP-T1
PBMC [12] = experiment: Immunostimulatory activity against human PBMC assessed as IL-12 production at 21 uM after 72 hrs; assay type: functional, cell-based; outline: as §1
PBMC [13] = experiment: Immunostimulatory activity against human PBMC assessed as suppression of IL-9 production at 21 uM after 72 hrs; assay type: functional; outline: as §1
[14] = test system: Human immunodeficiency virus 1; experiment: Antiviral activity against X4 tropic HIV-1 3B infected in human PBMC assessed as inhibition of viral replication […] by ELISA; assay type: functional, organism-based; conditions: Human immunodeficiency virus 1, 3B; outline: as §2
PBMC [15] = experiment: Immunostimulatory activity against human PBMC assessed as suppression of IL-2 production at 21 uM after 72 hrs; assay type: functional; outline: as §1
[16] = test system: Human immunodeficiency virus 1; experiment: Binding affinity to HIV-1 3B gp120 assessed as association rate constant after 6 mins by SPR analysis in presence of 10 mM CaCl2
[17] = test system: Human immunodeficiency virus 1; experiment: Antiviral activity against R5 tropic HIV-1 clade F isolate BZ163 infected in human PBMC assessed as inhibition of viral replication after 12 days by ELISA; conditions: Human immunodeficiency virus 1, clade F isolate BZ163, 12 days
[18] = test system: Human immunodeficiency virus 1; experiment: Antiviral activity against R5 tropic HIV-1 clade G isolate BCF-DIOUM infected in human PBMC assessed as inhibition of viral replication […] by ELISA; assay type: functional, organism-based; conditions: Human immunodeficiency virus 1, clade G isolate BCF-DIOUM; outline: as §2
[19] = test system: Human immunodeficiency virus 1; experiment: Antiviral activity against X4 tropic HIV-1 Bal infected in human PBMC assessed as inhibition of viral replication […] by ELISA; assay type: functional, organism-based; conditions: Human immunodeficiency virus 1, Bal; outline: as §2
[20] = test system: Human immunodeficiency virus 1; experiment: Antiviral activity against HIV-1 3B infected in human HUT78 cells assessed as prevention of syncytium formation between persistently HIV-1 3B-infected HUT-78 cells and uninfected SupT1 cells compound preexposed at pH 4 after 3 to 4 days by ELISA; assay type: functional, organism-based; conditions: SUP-T1
PBMC [21] = experiment: Immunostimulatory activity against human PBMC assessed as IL-2 production at 21 uM after 72 hrs; assay type: functional, cell-based; outline: as §1
[22] = Binding affinity to HIV-1 3B gp120 after 6 mins by SPR analysis in presence of 10 mM CaCl2; set-up: species or system Human immunodeficiency virus 1
PBMC [23] = experiment: Immunostimulatory activity against human PBMC assessed as TNF-alpha production at 21 uM after 72 hrs; assay type: functional, cell-based; outline: as §1
PBMC [24] = experiment: Immunostimulatory activity against human PBMC assessed as IL-13 production at 21 uM after 72 hrs; assay type: functional, cell-based; outline: as §1
[25] = Antiviral activity against SIV mac251 infected in human MT4 cells assessed as inhibition of virus-induced cytopathicity after 7 days by trypan blue staining; assay type: functional, cell-based, Simian immunodeficiency virus - mac; conditions: Simian immunodeficiency virus, 251, MT4, 168 h
Outline: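 MT-4 cells (5 × 10^5/ml) infected with SIV at 100 CCID50/ml, mixed 1:1 with compound dilutions, incubated at 37°C; viable cells in infected and mock-infected cultures counted by trypan blue; EC50 and CC50 are concentrations reducing viable cell number by 50% in each.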

[26] = Cytotoxicity against human Caco2 cells after 3 to 4 days; assay type: cell-based; conditions: Caco-2 cells
Outline: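 Cells seeded at 20,000–75,000 per well with compound dilutions, incubated 3–4 days at 37°C, and counted on a Coulter particle counter; CC50 is the concentration inhibiting proliferation by 50%.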

[27] = Antiviral activity against SIV mac251 infected in human HUT78 cells assessed as prevention of syncytium formation between persistently SIV mac251-infected HUT-78 cells and uninfected CEM cells after 3 to 4 days by ELISA; assay type: functional, cell-based, Simian immunodeficiency virus - mac; conditions: Simian immunodeficiency virus, 251, CCRF-CEM
PBMC [28] = experiment: Immunostimulatory activity against human PBMC assessed as IL-15 production at 22 uM after 72 hrs; assay type: functional, cell-based; outline: as §1
[29] = test system: Human immunodeficiency virus 1; experiment: Antiviral activity against R5 tropic HIV-1 Bal infected in human Raji cells expressing DC-SIGN gene assessed as inhibition of virus capture by Raji cells after 60 mins by ELISA; assay type: functional, organism-based; conditions: Human immunodeficiency virus 1, Bal, 1 h
[30] = test system: Human immunodeficiency virus 1; experiment: Binding affinity to HIV-1 3B gp120 after 6 mins by SPR analysis
[31] = test system: Human immunodeficiency virus 1; experiment: Antiviral activity against compound pretreated HIV-1 3B isolate 42 harboring gp120 mutant infected in human CEM cells assessed as inhibition of virus-induced cytopathicity after 3 to 4 days by microscopic analysis; assay type: functional, organism-based; conditions: Human immunodeficiency virus 1, 3B isolate 42, CCRF-CEM
Outline: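 CEM or C8166 cells at 5 × 10^5/ml infected with HIV-1 at 100 CCID50 per ml, then mixed 1:1 with compound dilutions and held at 37°C for 3–4 days. Giant cells were counted microscopically at ×100 against untreated infected cultures. EC50 is the concentration cutting syncytium formation by 50%.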

[32] = test system: Human immunodeficiency virus 1; experiment: Binding affinity to HIV-1 HXB2 gp41 assessed as association rate constant after 6 mins by SPR analysis in presence of 10 mM CaCl2

Compound: CN[C@@H]1[C@H](O[C@@H]2OC[C@@H](O)[C@H](O)[C@H]2O)[C@@H](O)[C@H](O[C@H]2c3cc(C)c(C(=O)N[C@H](C)C(=O)O)c(O)c3-c3c(cc4c(c3O)C(=O)c3cc(OC)cc(O)c3C4=O)[C@@H]2O)O[C@@H]1C [PRADIMICIN A]
- Activity (PBMC [1]): inactive
- fold change (FC) (PBMC [2]): 2
- Activity (PBMC [3]): inactive
- Activity (PBMC [4]): inactive
- Ratio [5]: 2
- Kd [6]: 6.1 ×10⁻³ /s
- EC50 [7]: 5.9 µM
- Activity (PBMC [8]): inactive
- Activity [9]: inactive
- Activity (PBMC [10]): inactive
- Activity [11]: Active
- Activity (PBMC [12]): inactive
- fold change (FC) (PBMC [13]): 2
- EC50 [14]: 2.6 µM
- fold change (FC) (PBMC [15]): 4
- Ka [16]: 1.49 ×10⁴ /M/s
- EC50 [17]: 8 µM
- EC50 [18]: 6.7 µM
- EC50 [19]: 2.2 µM
- Activity [20]: Active
- Activity (PBMC [21]): inactive
- Kd [22]: 0.41 µM
- Activity (PBMC [23]): inactive
- Activity (PBMC [24]): inactive
- EC50 [25]: 5 µM
- CC50 [26]: > 50 µM
- EC50 [27]: 4.3 µM
- Activity (PBMC [28]): inactive
- IC50 [29]: 17 µM
- Activity [30]: inactive
- EC50 [31]: > 50 µM
- Ka [32]: 1.96 ×10³ /M/s

Compound: CN[C@@H]1[C@H](O[C@@H]2O[C@H](CO)[C@@H](O)[C@H](OS(=O)(=O)O)[C@H]2O)[C@@H](O)[C@H](O[C@H]2c3cc(C)c(C(=O)N[C@H](C)C(=O)O)c(O)c3-c3c(cc4c(c3O)C(=O)c3cc(OC)cc(O)c3C4=O)[C@@H]2O)O[C@@H]1C [PRADIMICIN S]
- Activity (PBMC [1]): inactive
- fold change (FC) (PBMC [2]): 2
- Activity (PBMC [3]): inactive
- Activity (PBMC [4]): inactive
- Ratio [5]: 2
- Kd [6]: 5.11 ×10⁻³ /s
- EC50 [7]: 15 µM
- Activity (PBMC [8]): inactive
- Activity [9]: inactive
- Activity (PBMC [10]): inactive
- Activity [11]: Active
- Activity (PBMC [12]): inactive
- fold change (FC) (PBMC [13]): 2
- EC50 [14]: 8.5 µM
- fold change (FC) (PBMC [15]): 4
- Ka [16]: 1.27 ×10⁴ /M/s
- EC50 [17]: 17 µM
- EC50 [18]: 17 µM
- EC50 [19]: 5.3 µM
- Activity [20]: Active
- Activity (PBMC [21]): inactive
- Kd [22]: 0.4 µM
- Activity (PBMC [23]): inactive
- Activity (PBMC [24]): inactive
- EC50 [25]: 8.1 µM
- CC50 [26]: > 230 µM
- EC50 [27]: 12 µM
- Activity (PBMC [28]): inactive
- IC50 [29]: 21 µM
- Activity [30]: inactive
- EC50 [31]: > 50 µM
- Ka [32]: 2.73 ×10³ /M/s

— ChEMBL document CHEMBL1671680, “Pradimicin S, a highly soluble nonpeptidic small-size carbohydrate-binding antibiotic, is an anti-HIV drug lead for both microbicidal and systemic use” (Antimicrob Agents Chemother, 2010)
